Laboratory results published in ChEMBL document CHEMBL1143872, “Design, synthesis, and preliminary evaluation of 4-(6-(3-nitroguanidino)hexanamido)pyrrolidine derivatives as potential iNOS inhibitors” (Bioorg Med Chem, 2008).

Biological target: T1, Nitric oxide synthase, inducible (Mus musculus, UniProt P29477)
T1 sequence (P29477 whole entry): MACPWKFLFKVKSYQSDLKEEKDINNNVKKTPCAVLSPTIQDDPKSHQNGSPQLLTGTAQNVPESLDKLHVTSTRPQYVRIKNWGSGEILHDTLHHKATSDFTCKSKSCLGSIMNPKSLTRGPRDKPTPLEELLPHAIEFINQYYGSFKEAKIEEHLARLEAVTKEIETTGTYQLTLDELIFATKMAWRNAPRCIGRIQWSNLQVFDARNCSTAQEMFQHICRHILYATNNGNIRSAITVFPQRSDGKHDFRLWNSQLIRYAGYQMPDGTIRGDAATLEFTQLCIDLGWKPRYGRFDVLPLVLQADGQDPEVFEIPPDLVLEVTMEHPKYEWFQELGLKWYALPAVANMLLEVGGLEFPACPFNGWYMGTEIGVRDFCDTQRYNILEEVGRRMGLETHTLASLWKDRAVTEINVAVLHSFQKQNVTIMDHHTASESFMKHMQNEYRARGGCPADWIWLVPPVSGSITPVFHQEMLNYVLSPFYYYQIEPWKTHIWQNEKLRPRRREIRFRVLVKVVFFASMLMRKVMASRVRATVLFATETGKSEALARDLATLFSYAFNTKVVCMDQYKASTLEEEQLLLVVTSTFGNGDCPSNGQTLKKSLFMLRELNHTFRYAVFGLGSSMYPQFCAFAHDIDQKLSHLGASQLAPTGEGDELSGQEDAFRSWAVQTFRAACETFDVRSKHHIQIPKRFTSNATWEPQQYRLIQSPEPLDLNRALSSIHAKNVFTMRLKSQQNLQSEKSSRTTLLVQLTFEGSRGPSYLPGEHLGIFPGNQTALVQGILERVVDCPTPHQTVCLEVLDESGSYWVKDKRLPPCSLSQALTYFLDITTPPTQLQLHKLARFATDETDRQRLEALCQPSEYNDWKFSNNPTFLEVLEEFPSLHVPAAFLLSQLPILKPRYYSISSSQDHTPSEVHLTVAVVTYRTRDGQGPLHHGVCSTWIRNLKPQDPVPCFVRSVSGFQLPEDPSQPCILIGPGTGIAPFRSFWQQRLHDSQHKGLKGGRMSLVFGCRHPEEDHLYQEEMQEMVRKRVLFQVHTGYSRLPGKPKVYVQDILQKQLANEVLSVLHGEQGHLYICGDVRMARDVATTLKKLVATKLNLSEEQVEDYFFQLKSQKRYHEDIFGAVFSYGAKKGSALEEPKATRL
Experiment: Inhibition of inducible NOS mediated nitric oxide production in LPS-activated Kunming mouse macrophages
How it was run: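 Peritoneal exudate cells from female Kunming mice (18–22 g), elicited 2 d earlier by ip 3% starch (1 mL). Cells (10^6/well) precultured 4 h at 37 °C in DMEM with 5% FCS, then washed to keep the adherent macrophages (>95% by Giemsa). Stimulated with LPS 10 µg/mL plus graded compound for 20 h. Nitrite/nitrate measured after nitrate reductase conversion, read colorimetrically. Inhibition % calculated, IC50 read graphically. L-NNA positive control.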

Cc1ccccc1NC(=O)[C@@H]1C[C@H](NC(=O)CCCCCNC(=N)N[N+](=O)[O-])CN1 and N=C(NCCCCCC(=O)N[C@@H]1CN[C@H](C(=O)Nc2ccccc2Cl)C1)N[N+](=O)[O-] are within 1.5-fold of each other in IC50: 119 µM for the first, 108 µM for the second.

Going from N=C(NCCCCCC(=O)N[C@@H]1CN[C@H](C(=O)NCc2ccccc2)C1)N[N+](=O)[O-] to N=C(NCCCCCC(=O)N[C@@H]1CN[C@H](C(=O)Nc2ccccc2)C1)N[N+](=O)[O-], the IC50 falls from 43.5 µM to 2.36 µM (18-fold). The second is the more potent here.

Going from N=C(NCCCCCC(=O)N[C@@H]1CN[C@H](C(=O)Nc2ccc([N+](=O)[O-])cc2)C1)N[N+](=O)[O-] to N=C(NCCCCCC(=O)N[C@@H]1CN[C@H](C(=O)Nc2cccc([N+](=O)[O-])c2)C1)N[N+](=O)[O-], the IC50 rises from 25 µM to 46 µM (1.8-fold). The first is the more potent here.

Going from N=C(NCCCCCC(=O)N[C@@H]1CN[C@H](C(=O)NC2CCCCC2)C1)N[N+](=O)[O-] to Cc1cccc(NC(=O)[C@@H]2C[C@H](NC(=O)CCCCCNC(=N)N[N+](=O)[O-])CN2)c1, the IC50 rises from 7.37 µM to 120 µM (16-fold).

Going from COc1ccc(NC(=O)[C@@H]2C[C@H](NC(=O)CCCCCNC(=N)N[N+](=O)[O-])CN2)cc1 to CCOc1ccc(NC(=O)[C@@H]2C[C@H](NC(=O)CCCCCNC(=N)N[N+](=O)[O-])CN2)cc1, the IC50 rises from 26.7 µM to 162 µM (6.1-fold).

Cc1ccc(NC(=O)[C@@H]2C[C@H](NC(=O)CCCCCNC(=N)N[N+](=O)[O-])CN2)c(C)c1 and N=C(NCCCCCC(=O)N[C@@H]1CN[C@H](C(=O)Nc2ccc(F)cc2F)C1)N[N+](=O)[O-] are within 1.5-fold of each other in IC50: 120 µM for the first, 139 µM for the second.

Cc1ccc(NC(=O)[C@@H]2C[C@H](NC(=O)CCCCCNC(=N)N[N+](=O)[O-])CN2)cc1Cl and N=C(NCCCCCC(=O)N[C@@H]1CN[C@H](C(=O)Nc2ccc(F)c(F)c2)C1)N[N+](=O)[O-] are within 1.5-fold of each other in IC50: 2.5 µM for the first, 2.68 µM for the second.

N=C(NCCCCCC(=O)N[C@@H]1CN[C@H](C(=O)Nc2ccc(Cl)cc2)C1)N[N+](=O)[O-] and N=C(NCCCCCC(=O)N[C@@H]1CN[C@H](C(=O)Nc2ccc(Br)cc2)C1)N[N+](=O)[O-] are within 1.5-fold of each other in IC50: 80 µM for the first, 74.6 µM for the second.

First: N=C(NCCCCCC(=O)N[C@@H]1CN[C@H](C(=O)Nc2cccc(Cl)c2)C1)N[N+](=O)[O-]
Second: N=C(NCCCCCC(=O)N[C@@H]1CN[C@H](C(=O)Nc2cc(Cl)cc(Cl)c2)C1)N[N+](=O)[O-]
The IC50 of the first is 6.7-fold lower: 13 µM for the first, 87.3 µM for the second. The first is the more potent here.

Compared with N=C(NCCCCCC(=O)N[C@@H]1CN[C@H](C(=O)Nc2ccc(F)c(F)c2F)C1)N[N+](=O)[O-], N=C(NCCCCCC(=O)N[C@@H]1CN[C@H](C(=O)Nc2ccc(Cl)cc2Cl)C1)N[N+](=O)[O-] is 2.3-fold lower in IC50: 36.2 µM for the first, 15.5 µM for the second.

Compared with N=C(NCCCCCC(=O)N[C@@H]1CN[C@H](C(=O)Nc2cc(Cl)ccc2Cl)C1)N[N+](=O)[O-], N=C(NCCCCCC(=O)N[C@@H]1CN[C@H](C(=O)Nc2ccccc2F)C1)N[N+](=O)[O-] is 8-fold lower in IC50: 105 µM for the first, 13.1 µM for the second.

N=C(NCCC[C@H](N)C(=O)O)N[N+](=O)[O-] [NITROARGININE] and N=C(NCCCCCC(=O)N[C@@H]1CN[C@H](C(=O)Nc2cc(F)cc(F)c2)C1)N[N+](=O)[O-] are within 1.5-fold of each other in IC50: 14.7 µM for the first, 11.7 µM for the second.

N=C(NCCCCCC(=O)N[C@@H]1CN[C@H](C(=O)Nc2ccc(F)cc2)C1)N[N+](=O)[O-] and Cc1ccc(NC(=O)[C@@H]2C[C@H](NC(=O)CCCCCNC(=N)N[N+](=O)[O-])CN2)cc1 are within 1.5-fold of each other in IC50: 87 µM for the first, 123 µM for the second.
